The subject of one assay is MM1.S. Briefly: Antiproliferative activity against human MM1.S cells assessed as reduction in cell proliferation incubated for 72 hrs by MTS assay. Format: functional, cell-based. The method, boiled down: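 MM1.S cells seeded at 2 × 10^5 cells/well, exposed 72 h in triplicate across 12.5–500 nM. Proliferation read by MTS dye absorbance. EC50 fitted with an [inhibitor] vs. normalized response model; uncertainty given as standard error.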
Background: Tetrazolium assays rely on reduction of a dye to a coloured formazan, in cell work by metabolically active cells.

Assay [1] deals with T1, CREB-binding protein/Histone acetyltransferase p300 (Homo sapiens) (UniProt Q09472+Q92793). Briefly: Protac activity at p300/CBP degradation in human MM1.S cells assessed as amount p300 remaining at 10 uM incubated for 24 hrs by pulldown-based Western blot analysis. The format is cell-based. The method, boiled down: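 MM1.S cells at 2 × 10^6 cells/well in RPMI 1640, pre-incubated 24 h at 37 °C, 5% CO2, then exposed 24 h at 1, 5 or 10 µM. RIPA lysates run on 3–8% tris-acetate SDS gels and probed for p300 and β-actin. Band intensity expressed relative to the lane's DMSO vehicle and β-actin loading control.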
(In general: Immunoblotting shows a protein as a band on a membrane.)

For assay [2], the target named is T1, CREB-binding protein/Histone acetyltransferase p300 (Homo sapiens). Briefly: Binding affinity to p300/CBP in human OPM-2 cell lysate assessed as p300 pull down and measured after 12 hrs by pulldown-based Western blot analysis. The format is subcellular. The method, boiled down: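 Biotinylated ligands coupled to streptavidin magnetic beads for 3 h at room temperature in 50 mM Tris pH 7.5, 300 mM NaCl, 0.05% NP40. Beads then incubated with OPM2 cell lysate overnight at 4°C, washed in binding buffer, boiled off in SDS loading buffer. Bound p300 detected by SDS-PAGE and anti-p300 immunoblot.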

Activity calls are given as the source filed them. The calls are words filed in the database; no cut-off is given here.

T1 sequence (Q09472 whole entry, looked up): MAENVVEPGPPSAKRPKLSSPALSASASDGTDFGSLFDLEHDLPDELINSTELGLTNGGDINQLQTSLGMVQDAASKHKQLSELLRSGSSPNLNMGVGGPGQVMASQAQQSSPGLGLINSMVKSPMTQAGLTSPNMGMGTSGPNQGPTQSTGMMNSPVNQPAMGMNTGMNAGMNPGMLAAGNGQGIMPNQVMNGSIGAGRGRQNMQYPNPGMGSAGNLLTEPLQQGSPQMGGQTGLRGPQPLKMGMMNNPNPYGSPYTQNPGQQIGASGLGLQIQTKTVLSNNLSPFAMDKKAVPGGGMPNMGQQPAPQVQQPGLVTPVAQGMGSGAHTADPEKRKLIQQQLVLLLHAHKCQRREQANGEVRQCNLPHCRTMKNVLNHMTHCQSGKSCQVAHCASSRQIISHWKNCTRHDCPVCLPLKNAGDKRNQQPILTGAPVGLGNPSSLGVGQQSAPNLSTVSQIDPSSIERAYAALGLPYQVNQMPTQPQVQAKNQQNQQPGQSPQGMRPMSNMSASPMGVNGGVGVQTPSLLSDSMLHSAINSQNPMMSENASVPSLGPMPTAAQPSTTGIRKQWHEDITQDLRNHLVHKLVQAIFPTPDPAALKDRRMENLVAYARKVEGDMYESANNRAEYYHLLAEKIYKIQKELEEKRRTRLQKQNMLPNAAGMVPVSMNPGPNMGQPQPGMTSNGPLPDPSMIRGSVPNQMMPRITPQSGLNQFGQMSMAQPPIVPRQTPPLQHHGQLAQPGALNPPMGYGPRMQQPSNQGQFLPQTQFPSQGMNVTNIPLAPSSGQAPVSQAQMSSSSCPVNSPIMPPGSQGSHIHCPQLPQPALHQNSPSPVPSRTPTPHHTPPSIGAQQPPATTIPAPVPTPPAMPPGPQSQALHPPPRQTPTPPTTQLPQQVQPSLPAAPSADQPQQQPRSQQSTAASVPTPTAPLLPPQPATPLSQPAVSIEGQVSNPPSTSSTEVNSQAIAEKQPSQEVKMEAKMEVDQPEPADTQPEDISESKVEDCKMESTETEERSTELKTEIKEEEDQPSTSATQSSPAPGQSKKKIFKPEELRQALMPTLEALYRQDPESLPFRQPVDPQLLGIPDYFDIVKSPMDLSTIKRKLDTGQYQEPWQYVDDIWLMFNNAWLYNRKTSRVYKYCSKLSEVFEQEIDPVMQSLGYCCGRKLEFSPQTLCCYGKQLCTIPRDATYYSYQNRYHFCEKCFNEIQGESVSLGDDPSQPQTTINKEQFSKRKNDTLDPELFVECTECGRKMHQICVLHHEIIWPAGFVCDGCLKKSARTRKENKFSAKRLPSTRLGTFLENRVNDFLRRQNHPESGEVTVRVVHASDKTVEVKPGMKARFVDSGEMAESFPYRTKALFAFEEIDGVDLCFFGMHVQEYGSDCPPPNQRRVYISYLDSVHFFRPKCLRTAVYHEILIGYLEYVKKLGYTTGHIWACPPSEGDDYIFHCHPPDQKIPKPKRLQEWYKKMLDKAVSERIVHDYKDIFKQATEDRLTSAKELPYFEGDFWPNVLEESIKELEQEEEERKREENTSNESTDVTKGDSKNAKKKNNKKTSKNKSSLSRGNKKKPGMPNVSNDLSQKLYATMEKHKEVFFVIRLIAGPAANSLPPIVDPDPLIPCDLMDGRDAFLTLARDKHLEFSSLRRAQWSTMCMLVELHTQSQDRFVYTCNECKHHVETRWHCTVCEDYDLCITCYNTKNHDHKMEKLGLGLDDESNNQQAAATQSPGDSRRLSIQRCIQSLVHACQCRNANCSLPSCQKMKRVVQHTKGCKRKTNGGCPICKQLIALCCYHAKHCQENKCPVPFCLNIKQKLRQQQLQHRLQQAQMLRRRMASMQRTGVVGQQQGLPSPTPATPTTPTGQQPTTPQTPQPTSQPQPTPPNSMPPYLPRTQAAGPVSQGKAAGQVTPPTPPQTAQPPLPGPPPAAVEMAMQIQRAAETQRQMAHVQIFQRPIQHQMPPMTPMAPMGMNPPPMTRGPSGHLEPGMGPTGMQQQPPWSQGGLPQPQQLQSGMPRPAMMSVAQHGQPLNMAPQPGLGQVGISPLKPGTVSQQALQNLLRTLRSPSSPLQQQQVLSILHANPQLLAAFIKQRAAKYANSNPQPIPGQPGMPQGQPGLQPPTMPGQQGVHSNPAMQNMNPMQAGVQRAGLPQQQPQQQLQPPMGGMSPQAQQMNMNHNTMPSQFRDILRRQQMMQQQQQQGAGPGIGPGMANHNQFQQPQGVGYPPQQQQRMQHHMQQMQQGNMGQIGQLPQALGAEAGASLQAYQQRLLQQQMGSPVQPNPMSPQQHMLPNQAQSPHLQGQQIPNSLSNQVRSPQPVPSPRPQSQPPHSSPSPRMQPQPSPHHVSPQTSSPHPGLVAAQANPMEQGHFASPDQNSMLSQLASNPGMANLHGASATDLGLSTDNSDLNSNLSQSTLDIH
T1 sequence (Q92793 whole entry, looked up): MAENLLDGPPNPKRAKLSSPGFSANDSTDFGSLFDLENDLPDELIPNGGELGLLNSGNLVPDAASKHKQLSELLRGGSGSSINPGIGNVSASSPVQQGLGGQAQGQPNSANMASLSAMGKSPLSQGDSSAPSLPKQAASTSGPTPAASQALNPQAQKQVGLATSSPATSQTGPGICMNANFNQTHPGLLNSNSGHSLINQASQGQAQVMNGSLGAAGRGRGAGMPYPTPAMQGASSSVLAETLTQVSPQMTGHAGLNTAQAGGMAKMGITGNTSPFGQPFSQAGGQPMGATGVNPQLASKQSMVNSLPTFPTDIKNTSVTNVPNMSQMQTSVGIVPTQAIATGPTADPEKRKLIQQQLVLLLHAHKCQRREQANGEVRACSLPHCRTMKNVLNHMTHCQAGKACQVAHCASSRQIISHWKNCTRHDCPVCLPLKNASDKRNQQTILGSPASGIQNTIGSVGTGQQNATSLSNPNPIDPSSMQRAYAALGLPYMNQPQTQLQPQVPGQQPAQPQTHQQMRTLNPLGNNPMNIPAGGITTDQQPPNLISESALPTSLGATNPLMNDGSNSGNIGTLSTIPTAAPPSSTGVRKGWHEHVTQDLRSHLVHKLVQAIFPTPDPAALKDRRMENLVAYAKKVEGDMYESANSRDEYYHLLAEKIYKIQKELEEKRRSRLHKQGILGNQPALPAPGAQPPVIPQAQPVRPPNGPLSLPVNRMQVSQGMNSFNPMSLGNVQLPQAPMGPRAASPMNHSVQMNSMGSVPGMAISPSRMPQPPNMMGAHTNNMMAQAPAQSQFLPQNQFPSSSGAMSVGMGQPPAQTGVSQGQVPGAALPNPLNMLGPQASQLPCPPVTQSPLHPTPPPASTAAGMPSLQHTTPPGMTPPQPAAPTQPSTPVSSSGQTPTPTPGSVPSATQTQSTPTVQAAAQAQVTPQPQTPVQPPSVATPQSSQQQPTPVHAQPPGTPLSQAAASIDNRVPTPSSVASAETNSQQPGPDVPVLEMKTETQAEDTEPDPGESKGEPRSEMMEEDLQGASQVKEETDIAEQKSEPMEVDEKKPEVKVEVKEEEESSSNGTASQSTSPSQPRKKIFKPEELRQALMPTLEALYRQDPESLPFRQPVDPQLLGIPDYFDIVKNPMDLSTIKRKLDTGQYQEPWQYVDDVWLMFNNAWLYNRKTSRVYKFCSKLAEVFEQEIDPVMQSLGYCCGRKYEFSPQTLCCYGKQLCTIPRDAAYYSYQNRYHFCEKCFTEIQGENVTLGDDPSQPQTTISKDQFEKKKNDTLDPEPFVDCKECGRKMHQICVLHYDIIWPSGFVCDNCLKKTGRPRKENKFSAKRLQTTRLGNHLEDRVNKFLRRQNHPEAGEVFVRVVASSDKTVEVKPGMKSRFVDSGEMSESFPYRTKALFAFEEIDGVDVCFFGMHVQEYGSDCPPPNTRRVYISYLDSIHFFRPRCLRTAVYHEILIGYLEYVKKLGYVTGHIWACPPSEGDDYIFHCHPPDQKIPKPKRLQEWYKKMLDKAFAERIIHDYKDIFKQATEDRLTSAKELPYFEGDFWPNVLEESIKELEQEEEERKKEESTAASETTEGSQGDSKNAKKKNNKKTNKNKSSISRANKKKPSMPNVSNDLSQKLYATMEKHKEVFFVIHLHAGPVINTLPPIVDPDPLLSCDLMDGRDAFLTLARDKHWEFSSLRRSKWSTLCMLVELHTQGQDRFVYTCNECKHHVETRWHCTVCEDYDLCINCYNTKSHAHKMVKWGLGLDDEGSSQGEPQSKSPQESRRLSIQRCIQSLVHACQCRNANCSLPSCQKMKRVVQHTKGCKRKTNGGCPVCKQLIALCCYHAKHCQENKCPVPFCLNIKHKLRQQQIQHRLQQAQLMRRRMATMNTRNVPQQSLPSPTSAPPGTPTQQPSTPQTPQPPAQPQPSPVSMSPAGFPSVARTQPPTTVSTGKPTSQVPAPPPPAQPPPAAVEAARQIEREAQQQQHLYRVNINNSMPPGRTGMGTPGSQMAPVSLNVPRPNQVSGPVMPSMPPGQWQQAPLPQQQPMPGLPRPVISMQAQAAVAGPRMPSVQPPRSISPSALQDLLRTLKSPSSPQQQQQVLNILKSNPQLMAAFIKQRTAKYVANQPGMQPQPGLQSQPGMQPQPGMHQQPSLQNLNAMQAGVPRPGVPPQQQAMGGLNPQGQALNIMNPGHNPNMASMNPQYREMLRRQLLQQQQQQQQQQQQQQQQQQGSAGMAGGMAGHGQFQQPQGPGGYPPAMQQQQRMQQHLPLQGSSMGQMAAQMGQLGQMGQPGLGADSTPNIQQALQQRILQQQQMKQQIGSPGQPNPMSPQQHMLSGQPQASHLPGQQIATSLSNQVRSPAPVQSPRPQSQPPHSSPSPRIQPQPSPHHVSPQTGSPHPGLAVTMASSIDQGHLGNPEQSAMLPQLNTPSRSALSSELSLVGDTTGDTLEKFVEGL

Regarding `C[C@H](N(Cc1ccc(F)cc1)C(=O)CN1C(=O)O[C@@]2(CCc3cc(NC(=O)NCCOCCOCCOCCOCCNc4cccc5c4C(=O)N(C4CCC(=O)NC4=O)C5=O)ccc32)C1=O)C(F)(F)F` (stereo partly drawn), in the assay with MM1.S, the half-maximal effective concentration (EC50) (as a rule, the concentration that produces a half-maximal response) stood at 422 nM. Further, in assay [1], the Activity came out at 9%. Turning to `C[C@H](N(Cc1ccc(F)cc1)C(=O)CN1C(=O)O[C@@]2(CCc3cc(NC(=O)NCCCCNc4cccc5c4C(=O)N(C4CCC(=O)NC4=O)C5=O)ccc32)C1=O)C(F)(F)F` (stereo partly drawn), the Activity in assay [1] was determined as 42%. For the molecule `C[C@H](N(Cc1ccc(F)cc1)C(=O)CN1C(=O)O[C@@]2(CCc3cc(NC(=O)NCCOCCOCCNc4cccc5c4C(=O)N(C4CCC(=O)NC4=O)C5=O)ccc32)C1=O)C(F)(F)F` (stereo partly drawn), the EC50 with MM1.S came out at 294 nM. In assay [1], the Activity was 49%. For the molecule `CNC(=O)Nc1ccc2c(c1)CC[C@@]21OC(=O)N(CC(=O)N(Cc2ccc(F)cc2)[C@@H](C)C(F)(F)F)C1=O` [A-485], in the assay with MM1.S, the EC50 was 139 nM. Moreover, the result in assay [2] was Active. Turning to `C[C@H](N(Cc1ccc(F)cc1)C(=O)CN1C(=O)O[C@@]2(CCc3cc(NC(=O)NCCOCCOCCOCCNc4cccc5c4C(=O)N(C4CCC(=O)NC4=O)C5=O)ccc32)C1=O)C(F)(F)F` (stereo partly drawn), the Activity in assay [1] is 18%.

These data come from ChEMBL document CHEMBL5107978, “Identification of ligand linkage vectors for the development of p300/CBP degraders” (RSC Med Chem, 2022).
